Measured values: ChEMBL document CHEMBL1144474, “Synthesis and anti-HIV-1 activity evaluation of 5-alkyl-2-alkylthio-6-(arylcarbonyl or alpha-cyanoarylmethyl)-3,4-dihydropyrimidin-4(3H)-ones as novel non-nucleoside HIV-1 reverse transcriptase inhibitors” (J Med Chem, 2007)
pIC50: −log10 of the molar value.

Columns and labels:
[1] = tested on: Human immunodeficiency virus 1; assay: Antiviral activity against wild type HIV1 3B in MT4 cells after 4 days by MTT method; type: functional, organism-based; conditions: Human immunodeficiency virus 1, 3B, MT4, 96 h
Method in brief: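 MT-4 cells at 1 × 10⁵ cells/mL infected with HIV-1 IIIB (titrated as CCID₅₀) at MOI 0.02, then plated right away into serial compound dilutions (DMSO stocks, 50 mM or higher). After 4 days at 37 °C, viable cells were counted by MTT. IC₅₀ is the concentration giving 50% protection from viral cytopathogenicity.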

[2] = Cytotoxicity against MT4 cells after 4 days by MTT method; type: cell-based; conditions: human
Method in brief: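 Uninfected MT-4 cells were run in parallel with the infected cultures across a range of compound concentrations (DMSO stocks, 50 mM or higher). After 4 days at 37 °C, viability was read by MTT. CC₅₀ is the concentration that cuts normal cell viability by 50%.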

[3] = Selectivity index, CC50 for MT4 cells/IC50 for HIV1 3B; type: functional
Method in brief: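 Ratio of CC₅₀ in uninfected MT-4 cells to IC₅₀ against HIV-1 IIIB cytopathogenicity in MT-4 cells. Both values come from the 4-day, 37 °C MTT read-out, run in parallel.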

[4] = tested on: Human immunodeficiency virus 1; assay: Antiviral activity against HIV1 3B in human PBMC assessed by measuring p24 antigen production after 7 days by ELISA; type: functional, organism-based; conditions: Human immunodeficiency virus 1, 3B, 168 h
Method in brief: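 Donor PBMCs were isolated by density centrifugation, stimulated with PHA for 3 days and washed in PBS. Cells (2 × 10⁵/200 µL) were plated in serial compound dilutions and infected with HIV at 1000 CCID₅₀ per mL. On day 4, medium was partly replaced with fresh medium containing compound. p24 antigen in the supernatant was measured by ELISA on day 7.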

[5] = Cytotoxicity against mock-infecected human PBMC; type: cell-based; conditions: mock-infected PBMC
[6] = Selectivity index, CC50 for PBMC/IC50 for HIV1 3B; type: functional

Row | SMILES | pIC50 [1] | CC50 at 96 h [2] | Ratio CC50/IC50 [3] | pIC50 [4] | CC50 [5] | Ratio CC50/IC50 [6]
1 | C#CCSc1nc(C(=O)c2cccc3ccccc23)c(C)c(=O)[nH]1 | < 3.91 | 124 µM | <1 | – | – | –
2 | CCSc1nc(C(=O)c2ccccc2)cc(=O)[nH]1 | < 3.61 | 247 µM | <1 | – | – | –
3 | Cc1c(C(C#N)c2cccc3ccccc23)nc(SC2CCCC2)[nH]c1=O (stereo unspecified) | 6.10 | 49.4 µM | 61 | – | – | –
4 | Cc1c(C(C#N)c2ccccc2)nc(SCC(=O)c2ccccc2)[nH]c1=O (stereo unspecified) | 5.14 | 53.8 µM | 7 | – | – | –
5 | O=C(CSc1nc(C(=O)c2cccc3ccccc23)cc(=O)[nH]1)c1ccccc1 | < 3.52 | > 304 µM | – | – | – | –
6 | CCSc1nc(C(C#N)c2cccc3ccccc23)c(CC)c(=O)[nH]1 (stereo unspecified) | 5.93 | 122 µM | 103 | – | – | –
7 | CCSc1nc(C(=O)c2cccc3ccccc23)cc(=O)[nH]1 | 4.43 | 242 µM | 6 | – | – | –
8 | CCc1c(C(C#N)c2ccccc2)nc(SCc2ccc([N+](=O)[O-])cc2)[nH]c1=O (stereo unspecified) | 5.88 | 34.2 µM | 26 | – | – | –
9 | CCc1c(C(C#N)c2c(Cl)cccc2Cl)nc(SCc2ccc([N+](=O)[O-])cc2)[nH]c1=O (stereo unspecified) | 5.65 | 23.5 µM | 11 | – | – | –
10 | CC(C)Sc1nc(C(C#N)c2cccc3ccccc23)cc(=O)[nH]1 (stereo unspecified) | 6.18 | 53.2 µM | 82 | – | – | –
11 | C=CCSc1nc(C(=O)c2cccc3ccccc23)c(CC)c(=O)[nH]1 | 4.77 | 210 µM | 12 | – | – | –
12 | CCc1c(C(C#N)c2cccc3ccccc23)nc(SCC(=O)c2ccc(Cl)cc2)[nH]c1=O (stereo unspecified) | ≤ 4.45 | 117 µM | <=3 | – | – | –
13 | CCc1c(C(=O)c2cccc3ccccc23)nc(SC(C)C)[nH]c1=O | 5.17 | 179 µM | 26 | – | – | –
14 | CC(C)c1c(C(=O)c2cccc3ccccc23)nc(SC2CCCC2)[nH]c1=O | 4.96 | 24.7 µM | 2 | – | – | –
15 | CC(C)c1c(C(C#N)c2cccc3ccccc23)nc(SC2CCCC2)[nH]c1=O (stereo unspecified) | 5.87 | 7.32 µM | 5 | – | – | –
16 | CCc1c(C(=O)c2ccccc2)nc(SC2CCCC2)[nH]c1=O | 5.33 | 60.4 µM | 13 | – | – | –
17 | CCc1c(C(C#N)c2cccc3ccccc23)nc(SC2CCCC2)[nH]c1=O (stereo unspecified) | 6.74 | 51.9 µM | 293 | – | – | –
18 | O=C(c1cc(=O)[nH]c(SC2CCCC2)n1)c1cccc2ccccc12 | < 4.68 | 21 µM | <1 | – | – | –
19 | Cc1c(C(C#N)c2cccc3ccccc23)nc(SCC(=O)c2ccc(Cl)cc2)[nH]c1=O (stereo unspecified) | 5.33 | 148 µM | 32 | – | – | –

Row | SMILES | pIC50 [1] | CC50 at 96 h [2] | Ratio CC50/IC50 [3] | pIC50 [4] | CC50 [5] | Ratio CC50/IC50 [6]
20 | CCc1c(C(=O)c2cccc3ccccc23)nc(SCc2ccccc2)[nH]c1=O | < 3.51 | > 312 µM | – | – | – | –
21 | COc1ccc(CSc2nc(C(C#N)c3ccccc3)c(C(C)C)c(=O)[nH]2)cc1 (stereo unspecified) | 5.45 | 26.8 µM | 8 | – | – | –
22 | C#CCSc1nc(C(C#N)c2cccc3ccccc23)c(CC)c(=O)[nH]1 (stereo unspecified) | 5.31 | 48 µM | 10 | – | – | –
23 | CCc1c(C(C#N)c2cccc3ccccc23)nc(SCc2ccc([N+](=O)[O-])cc2)[nH]c1=O (stereo unspecified) | 5.90 | 24.5 µM | 20 | – | – | –
24 | COc1ccc(CSc2nc(C(C#N)c3cccc4ccccc34)c(C(C)C)c(=O)[nH]2)cc1 (stereo unspecified) | < 5.68 | 2.09 µM | <1 | – | – | –
25 | CCSc1nc(C(=O)c2cccc3ccccc23)c(CC)c(=O)[nH]1 | 4.56 | 197 µM | 7 | – | – | –
26 | Cc1c(C(C#N)c2ccccc2)nc(SC(C)C)[nH]c1=O (stereo unspecified) | 8.70 | 10.8 µM | 4600 | – | – | –
27 | CCc1c(C(=O)c2ccc3ccccc3c2)nc(SCc2ccccc2)[nH]c1=O | ≤ 4.22 | 157 µM | <=3 | – | – | –
28 | C=CCSc1nc(C(C#N)c2cccc3ccccc23)c(CC)c(=O)[nH]1 (stereo unspecified) | 6.24 | > 346 µM | >585 | – | – | –
29 | C#CCSc1nc(C(C#N)c2cccc3ccccc23)c(C)c(=O)[nH]1 (stereo unspecified) | 5.57 | 46.1 µM | 17 | – | – | –
30 | CCc1c(C(C#N)c2ccccc2)nc(SC(C)C)[nH]c1=O (stereo unspecified) | 6.19 | 58 µM | 91 | – | – | –
31 | Cc1c(C(=O)c2ccccc2)nc(SC(C)C)[nH]c1=O | 5.69 | 263 µM | 128 | – | – | –
32 | CCc1c(C(C#N)c2cccc3ccccc23)nc(SC(C)C)[nH]c1=O (stereo unspecified) | 6.62 | > 344 µM | >1400 | 5.78 | > 68.9 µM | >41
33 | N#CC(c1cc(=O)[nH]c(SC2CCCC2)n1)c1cccc2ccccc12 (stereo unspecified) | < 4.64 | 22.8 µM | <1 | – | – | –
34 | Cc1c(C(C#N)c2cccc3ccccc23)nc(SCC(=O)c2ccccc2)[nH]c1=O (stereo unspecified) | 7.05 | 164 µM | 1500 | 6.00 | 69.9 µM | 70
35 | COc1ccc(CSc2nc(C(C#N)c3c(Cl)cccc3Cl)c(C(C)C)c(=O)[nH]2)cc1 (stereo unspecified) | < 4.63 | 23.5 µM | <1 | – | – | –
36 | Cc1c(C(C#N)c2ccccc2)nc(SC2CCCC2)[nH]c1=O (stereo unspecified) | 5.20 | 59 µM | 9 | – | – | –
37 | Cc1c(Sc2ccccc2)n(COCCO)c(=O)[nH]c1=O [HEPT] | – | – | 80 | – | – | –
38 | Cc1ccnc2c1NC(=O)c1cccnc1N2C1CC1 [NEVIRAPINE] | 6.60 | > 200 µM | >800 | – | – | –
